Results taken from ChEMBL document CHEMBL1123393, “5-HT1 and 5-HT2 binding characteristics of 1-(2,5-dimethoxy-4-bromophenyl)-2-aminopropane analogues” (J Med Chem, 1986).

Assays:
[1] = biological target: Serotonin 1 (5-HT1) receptor (Rattus norvegicus, UniProt P28564+P30940+P19327+P28565); test: Binding affinity for 5-hydroxytryptamine 1 receptor of rat prefrontal cortex; format: tissue-based
Procedure, shortened: (§1)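 Rat prefrontal cortex (female Sprague-Dawley, ca. 200 g) homogenate, 4 mg wet weight tissue per tube, in 50 mM Tris, 5 mM MgCl2, 0.5 mM EDTA (pH 7.4 at 37 °C). Radioligand 2 nM [3H]-5-HT for 5-HT1 or 0.4 nM [3H]ketanserin for 5-HT2. Nonspecific binding with 1 μM 5-HT or 1 μM cinanserin. Filtration, scintillation counting. IC50 from a 23-point curve in triplicate by nonlinear fit; Ki by Cheng-Prusoff.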

[2] = biological target: Serotonin 2 (5-HT2) receptor (Rattus norvegicus, UniProt P30994+P08909+P14842); test: Displacement of [3H]ketanserin from rat prefrontal cortex 5-hydroxytryptamine 2 receptor; format: tissue-based; procedure, shortened: as §1
[3] = system: Rattus norvegicus; test: Number of animals responding to the drug 6 (mg/kg) out of 5 animals tested; format: functional
[4] = system: Rattus norvegicus; test: DOM appropriate responding in percent when compound administered at 4 mg/kg; format: functional
Procedure, shortened: (§2)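 Rats trained to discriminate DOM (1.0 mg/kg ip, 15-min presession interval) from saline on two levers. Test doses given ip. Percent of responses on the DOM-appropriate lever recorded during a 2.5-min extinction session.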

[5] = system: Rattus norvegicus; test: Number of animals responding to the drug (mg/kg) out of 4 animals tested; format: functional
[6] = system: Rattus norvegicus; test: DOM appropriate responses per min when compound administered at 5 mg/kg; format: functional
Procedure, shortened: (§3)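 DOM (1.0 mg/kg ip) versus saline two-lever discrimination in food-restricted male Sprague-Dawley rats. Test doses given ip with a 15-min presession interval. Response rate (responses/min) measured during a 2.5-min extinction test session.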

[7] = system: Rattus norvegicus; test: DOM appropriate responses per min when compound administered at 6 mg/kg; format: functional; procedure, shortened: as §3
[8] = system: Rattus norvegicus; test: Number of animals responding to the drug 7 (mg/kg) out of 5 animals tested; format: functional
[9] = system: Rattus norvegicus; test: DOM appropriate responses per min when compound administered at 8 mg/kg; format: functional; procedure, shortened: as §3
[10] = system: Rattus norvegicus; test: DOM appropriate responding in percent when compound administered at 6 mg/kg; format: functional; procedure, shortened: as §2
[11] = system: Rattus norvegicus; test: DOM appropriate responses per min when compound administered at 7 mg/kg; format: functional; procedure, shortened: as §3
[12] = system: Rattus norvegicus; test: DOM appropriate responses per min when compound administered at 4 mg/kg; format: functional; procedure, shortened: as §3
[13] = system: Rattus norvegicus; test: Number of animals responding to the drug 8 (mg/kg) out of 3 animals tested; format: functional
[14] = system: Rattus norvegicus; test: DOM appropriate responding in percent when compound administered at 5 mg/kg; format: functional; procedure, shortened: as §2
[15] = system: Rattus norvegicus; test: DOM appropriate responding in percent when compound administered at 7 mg/kg; format: functional; procedure, shortened: as §2
[16] = system: Rattus norvegicus; test: DOM appropriate responding in percent when compound administered at 8 mg/kg; format: functional; procedure, shortened: as §2
[17] = system: Rattus norvegicus; test: Number of animals responding to the drug 5 (mg/kg) out of 6 animals tested; format: functional
[18] = system: Rattus norvegicus; test: Concentration required to produce DOM like response when administered in rats; format: functional
Procedure, shortened: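 Six male Sprague-Dawley rats, food-restricted to about 80% of free-feeding weight, trained on two-lever drug discrimination: DOM HCl 1.0 mg/kg ip versus saline, 15 min pre-session. Test drug given ip before a 2.5-min extinction test.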

[19] = system: Rattus norvegicus; test: Number of animals responding to the drug 11 (mg/kg) out of 3 animals tested; format: functional
[20] = system: Rattus norvegicus; test: DOM appropriate responses per min when compound administered at 12 mg/kg; format: functional; procedure, shortened: as §3
[21] = system: Rattus norvegicus; test: DOM appropriate responses per min when compound administered at 2 mg/kg; format: functional; procedure, shortened: as §3
[22] = system: Rattus norvegicus; test: Number of animals responding to the drug 12 (mg/kg) out of 3 animals tested; format: functional
[23] = system: Rattus norvegicus; test: DOM appropriate responses per min when compound administered at 11 mg/kg; format: functional; procedure, shortened: as §3
[24] = system: Rattus norvegicus; test: Number of animals responding to the drug 13 (mg/kg) out of 3 animals tested (second group of 3 animals); 1/3; format: functional
[25] = system: Rattus norvegicus; test: DOM appropriate responding in percent when compound administered at 10 mg/kg; format: functional; procedure, shortened: as §2
[26] = system: Rattus norvegicus; test: DOM appropriate responding in percent when compound administered at 12 mg/kg; format: functional; procedure, shortened: as §2
[27] = system: Rattus norvegicus; test: Number of animals responding to the drug 13 (mg/kg) out of 3 animals tested; format: functional
[28] = system: Rattus norvegicus; test: Number of animals responding to the drug 10 (mg/kg) out of 3 animals tested; format: functional
[29] = system: Rattus norvegicus; test: DOM appropriate responding in percent when compound administered at 11 mg/kg; format: functional; procedure, shortened: as §2
[30] = system: Rattus norvegicus; test: Number of animals responding to the drug 5 (mg/kg) out of 4 animals tested; format: functional
[31] = system: Rattus norvegicus; test: Number of animals responding to the drug 2 (mg/kg) out of 4 animals tested; format: functional
[32] = system: Rattus norvegicus; test: DOM appropriate responses per min when compound administered at 10 mg/kg; format: functional; procedure, shortened: as §3
[33] = system: Rattus norvegicus; test: DOM appropriate responding in percent when compound administered at 2 mg/kg; format: functional; procedure, shortened: as §2
[34] = system: Rattus norvegicus; test: Number of animals responding to the drug 0.1 (mg/kg) out of 4 animals tested; format: functional
[35] = system: Rattus norvegicus; test: DOM appropriate responses per min when compound administered at 0.2 mg/kg; format: functional; procedure, shortened: as §3
[36] = system: Rattus norvegicus; test: DOM appropriate responding in percent when compound administered at 0.1 mg/kg; format: functional; procedure, shortened: as §2
[37] = system: Rattus norvegicus; test: DOM appropriate responses per min when compound administered at 0.1 mg/kg; format: functional; procedure, shortened: as §3
[38] = system: Rattus norvegicus; test: DOM appropriate responses per min when compound administered at 0.5 mg/kg; format: functional; procedure, shortened: as §3
[39] = system: Rattus norvegicus; test: DOM appropriate responding in percent when compound administered at 0.2 mg/kg; format: functional; procedure, shortened: as §2
[40] = system: Rattus norvegicus; test: Number of animals responding to the drug 0.5 (mg/kg) out of 3 animals tested; format: functional
[41] = system: Rattus norvegicus; test: Number of animals responding to the drug 0.2 (mg/kg) out of 3 animals tested; format: functional
[42] = system: Rattus norvegicus; test: DOM appropriate responding in percent when compound administered at 0.5 mg/kg; format: functional; procedure, shortened: as §2
[43] = system: Rattus norvegicus; test: Number of animals responding to the drug 1.2 (mg/kg) out of 3 animals tested; format: functional
[44] = system: Rattus norvegicus; test: DOM appropriate responding in percent when compound administered at 1.2 mg/kg; format: functional; procedure, shortened: as §2
[45] = system: Rattus norvegicus; test: Number of animals responding to the drug 1.8 (mg/kg) out of 3 animals tested; format: functional
[46] = system: Rattus norvegicus; test: DOM appropriate responses per min when compound administered at 1.8 mg/kg; format: functional; procedure, shortened: as §3
[47] = system: Rattus norvegicus; test: DOM appropriate responding in percent when compound administered at 1.8 mg/kg; format: functional; procedure, shortened: as §2
[48] = system: Rattus norvegicus; test: DOM appropriate responses per min when compound administered at 1.2 mg/kg; format: functional; procedure, shortened: as §3

Structure (SMILES): COc1cc(C[C@@H](C)N)c(OC)cc1I
- Ki [1]: 2290 nM
- Ki [2]: 9.9 nM

Structure (SMILES): CCCNC(C)Cc1cc(OC)c(Br)cc1OC (stereo not given)
- Activity [3]: 4
- Activity [4]: 24%
- Ki [1]: 1320 nM
- Activity [5]: 4
- Response [6]: 6.3 min
- Response [7]: 10.2 min
- Activity [8]: 3
- Response [9]: 5.9 min
- Activity [10]: 79%
- Response [11]: 5.2 min
- Response [12]: 10.2 min
- Activity [13]: 3
- Ki [2]: 1930 nM
- Activity [14]: 63%
- Activity [15]: 88%
- Activity [16]: 92%
- Activity [17]: 6
- ED50 [18]: 4.76 mg/kg

Structure (SMILES): CCCNC(C)Cc1cc(OC)ccc1OC (stereo not given)
- Ki [1]: 4100 nM
- Ki [2]: 25600 nM

Structure (SMILES): COc1cc(Br)ccc1CC(C)N (stereo not given)
- Activity [19]: 3
- Response [20]: 2.8 min
- Ki [1]: 2900 nM
- Response [6]: 14.9 min
- Response [21]: 16.3 min
- Activity [22]: 2
- Response [23]: 3.3 min
- Activity [24]: 1
- Activity [25]: 8%
- Ki [2]: 4870 nM
- Activity [14]: 15%
- Activity [26]: 65%
- Activity [27]: 1
- Activity [28]: 3
- Activity [29]: 17%
- Activity [30]: 3
- Activity [31]: 4
- Response [32]: 4.5 min
- Activity [33]: 14%

Structure (SMILES): COc1cc(CC(C)N)ccc1Br (stereo not given)
- Ki [1]: > 25000 nM
- Ki [2]: > 25000 nM

Structure (SMILES): COc1cc(CC(C)N)c(O)cc1Br (stereo not given)
- Activity [34]: 4
- Response [35]: 12.1 min
- Ki [1]: 1710 nM
- Activity [36]: 19%
- Response [37]: 15.4 min
- Response [38]: 11.9 min
- Activity [39]: 55%
- Ki [2]: 210 nM
- Activity [40]: 3
- ED50 [18]: 0.18 mg/kg
- Activity [41]: 3
- Activity [42]: 96%

Structure (SMILES): CC(N)Cc1ccc(Br)cc1 (stereo not given)
- Ki [1]: 2830 nM
- Ki [2]: 4650 nM

Structure (SMILES): COc1cc(CC(C)N)c(OC)cc1I (stereo not given)
- Activity [43]: 3
- Ki [1]: 920 nM
- Activity [44]: 43%
- Activity [45]: 3
- Response [46]: 7.8 min
- Response [38]: 12.2 min
- Activity [47]: 93%
- Ki [2]: 35 nM
- Activity [40]: 3
- Response [48]: 16.9 min
- ED50 [18]: 0.99 mg/kg
- Activity [42]: 14%

Structure (SMILES): COc1cccc(CC(C)N)c1 (racemic)
- Ki [1]: 2660 nM
- Ki [2]: 7850 nM

Structure (SMILES): COc1ccccc1CC(C)N (racemic)
- Ki [1]: 3500 nM

Structure (SMILES): COc1ccc(OC)c(CC(C)N)c1 (racemic)
- Ki [1]: 1020 nM

Structure (SMILES): COc1cc(CC(C)N)c(OC)cc1Br (racemic) [BROLAMFETAMINE]
- Ki [1]: 3340 nM
- ED50 [18]: 0.2 mg/kg
